In brackets after ≈: the same amount, converted by molar mass.
Columns and labels:
[1] = test system: NCI-H446; assay: Cytotoxicity against human NCI-H446 cells after 72 hrs by MTT assay; format: functional, cell-based; conditions: NCI-H446, 72 h
Summary of the method: (§1)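 Test samples (>95% pure) were dissolved in DMSO and diluted with PBS to a 1000 µg mL-1 solution. This was serially diluted in PBS to 100–3.125 µg mL-1 solutions. Human cells were seeded at (4-6) × 10^4 cells/mL, and 10 µL/well of sample was added 24 h after seeding. Plates were incubated 72 h at 37 °C in humidified 5% CO2. Viability was read by MTT at 570 nm. Doxorubicin served as positive control.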

[2] = test system: HL-60; assay: Cytotoxicity against human HL60 cells after 72 hrs by MTT assay; format: functional, cell-based; conditions: HL-60, 72 h; summary of the method: as §1
[3] = Cytotoxicity against human PC3M cells after 72 hrs by MTT assay; format: functional, cell-based; conditions: PC-3M; summary of the method: as §1
[4] = test system: HCT-116; assay: Cytotoxicity against human HCT116 cells after 72 hrs by MTT assay; format: functional, cell-based; conditions: HCT-116, 72 h; summary of the method: as §1
[5] = test system: NCI-H446; assay: Cytotoxicity against human NCI-H446 cells at 100 ug/ml after 72 hrs by MTT assay; format: functional; conditions: NCI-H446, 72 h, read-out: GI; summary of the method: as §1
[6] = test system: HL-60; assay: Cytotoxicity against human HL60 cells at 100 ug/ml after 72 hrs by MTT assay; format: functional; conditions: HL-60, 72 h, read-out: GI; summary of the method: as §1
[7] = Cytotoxicity against human PC3M cells at 100 ug/ml after 72 hrs by MTT assay; format: functional; conditions: PC-3M, read-out: GI; summary of the method: as §1
[8] = test system: HCT-116; assay: Cytotoxicity against human HCT116 cells at 100 ug/ml after 72 hrs by MTT assay; format: functional; conditions: HCT-116, 72 h, read-out: GI; summary of the method: as §1

SMILES	IC50 [1]	IC50 [2]	IC50 [3]	IC50 [4]	inhibition of growth at 100 µg/mL [5]	inhibition of growth at 100 µg/mL [6]	inhibition of growth at 100 µg/mL [7]	inhibition of growth at 100 µg/mL [8]
COc1cc2sc(=S)n(C)c(=O)c2cc1O [BRETSCHNEIDERAZINE A]	79.2 µg/mL (≈ 310 µM)	> 100 µg/mL	> 100 µg/mL	> 100 µg/mL	53.9%	9.91%	29.4%	0%
COc1ccc2c(=O)n(C)c(=S)sc2c1OC [BRETSCHNEIDERAZINE B]	60.2 µg/mL (≈ 224 µM)	> 100 µg/mL	> 100 µg/mL	> 100 µg/mL	41.3%	8.04%	0%	0%
COc1cc(C=O)ccc1O[C@@H]1O[C@H](CO[C@@H]2OC[C@](O)(CO)[C@H]2O)[C@@H](O)[C@H](O)[C@H]1O [BRETSCHNEIDEROSIDE A]	> 100 µg/mL	> 100 µg/mL	> 100 µg/mL	> 100 µg/mL	29.7%	0.14%	0%	0%
O=Cc1ccc(O[C@@H]2O[C@H](CO[C@@H]3OC[C@](O)(CO)[C@H]3O)[C@@H](O)[C@H](O)[C@H]2O)c(O)c1 [BRETSCHNEIDEROSIDE B]	> 100 µg/mL	> 100 µg/mL	> 100 µg/mL	> 100 µg/mL	38.4%	7.25%	0%	0%
COc1cc(CO[C@@H]2O[C@H](CO[C@@H]3OC[C@](O)(CO)[C@H]3O)[C@@H](O)[C@H](O)[C@H]2O)ccc1O [BRETSCHNEIDEROSIDE C]	> 100 µg/mL	> 100 µg/mL	> 100 µg/mL	> 100 µg/mL	40.7%	5.68%	6.35%	9.3%
COc1cccc2c1C(=O)c1c(O)c3c(c(O)c1C2=O)C[C@@](O)(C(=O)CO)C[C@@H]3O[C@H]1C[C@H](N)[C@H](O)[C@H](C)O1 [DOXORUBICIN]	0.0248 µg/mL (≈ 0.0456 µM)	0.457 µg/mL (≈ 0.841 µM)	< 0.001 µg/mL	0.286 µg/mL (≈ 0.526 µM)	91.2%	94.7%	96.4%	93.1%

Reference: ChEMBL document CHEMBL1221381, “Heterocyclic compounds and aromatic diglycosides from Bretschneidera sinensis” (J Nat Prod, 2010)
